Many of the other results were omitted from the sample, so hits are more common in it than they were.
Redox H2O2 prof: compounds producing H2O2 with reducing agent – biochemical, NIH compound library profiling, artefact control for MLSCN library redox annotation, primary screen; DTT-dependent redox cycling H2O2, phenol red/HRP absorbance; 100% = 100 µM peroxide control, 0% = buffer; activation, % at 10 µM; 200,000 tested, 0.03% active;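 active = activation of at least 50% relative to the plate's high and low controls in the primary single-dose screen; inactive = activation below 50%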;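 note: compound incubated with DTT at 0.8 mM final as the reducing agent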
Lmaj promast: Leishmania major promastigote growth inhibition, primary screen | inhibition, % at 10 µM | 200,000 tested, 9% active | Leishmania major promastigotes, resazurin fluorescence viability; in the data active = inhibition above about 50%;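 note: promastigotes grown with compound for 44 hours at 28 °C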
MPTP inh: mitochondrial permeability transition pore inhibitors, primary screen, biochemical, isolated mouse mitochondria, absorbance | Ca2+ swelling absorbance, 30 min | 360,000 tested, 1.4% active | AID 602449, 2012 | inhibition, % at 10 µM;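 active = inhibition of 50% or more, scaled per plate between neutral and stimulator controls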;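 note: 0% = DMSO wells given calcium and 100% = 1 mM EGTA wells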
T cruzi repl: inhibitors of intracellular T. cruzi growth, primary screen, luminescence, NIH3T3 host cells; T. cruzi beta-gal in NIH3T3, 90 h; inhibition, % (no concentration beside the values); 300,000 tested, 1.4% active; AID 1885, 2009;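 active = mean inhibition across valid replicates above about 55%, limit read from the data; inconclusive = mean below that limit but half or more replicates reach it; inactive = mean below it, under half of replicates reach it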;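 note: signal also drops with host cell toxicity which is not excluded here; 0% = plate median of DMSO wells and 100% = zero luminescence signal; higher percent means less beta-gal luminescence so fewer parasites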
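System – NIH/3T3 host cells with β-galactosidase reporter T. cruzi · Doses – single 50 nL compound addition per well in DMSO · Reagent – 5000 T. cruzi trypomastigotes/well · Medium – Low-serum DMEM with 2% FBS · Timing – ≥90 h infection period, 3 h prior cell attachment · Evaluation – parasite load inhibition, % · Technique – GalScreen luminescence, 60 min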
Hep lipid drop: inhibitors of hepatocyte lipid droplet formation, primary screen, imaging, high-throughput imaging, BODIPY stain | AML12 mouse hepatocytes, oleate lipid droplets | 240,000 tested, 0.4% active | inhibition, % at 6.5 µM;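 active = lipid droplet intensity inhibited by at least 50%, with more than 500 cells counted; inconclusive = wells with under 300 cells, treated as cytotoxic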
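Assay system: AML12 hepatocytes (mouse) / Also added: 100 µM oleic acid challenge / Times: overnight treatment with compound plus oleate / Detection: high-content imaging of BODIPY-stained droplets and DAPI nuclei / Evaluation: % inhibition of lipid droplet signal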
* = called active by the depositor; ? = inconclusive; · = no result shown.

SMILES	Redox H2O2 prof	Lmaj promast	MPTP inh	T cruzi repl	Hep lipid drop
O=[N+]([O-])c1ccc(-c2ccc(/C=N/Nc3nc(NCc4ccccc4)nc(N4CCOCC4)n3)o2)cc1	0	14	2	27	11
O=C(Cc1ccc(Br)cc1)NCCc1ccc(F)cc1	·	·	0	-9	-1
COc1cccc(-c2nn(-c3ccccc3)cc2/C=C\C(=O)c2cccs2)c1	2	65*	-3	25	·
Cc1cc(O)ccc1NS(=O)(=O)c1ccc2c3c(cccc13)C(=O)N2	·	·	0	-7	-6
Cc1cc2oc(=O)cc(CN3CCN(S(=O)(=O)/C=C/c4ccccc4)CC3)c2cc1C	1	96*	2	66*	-6
CCC1Oc2ccc(C)cc2N(CC(=O)N(Cc2ccncc2)Cc2ccco2)C1=O (configuration not stated)	1	80*	0	19	-28
COc1ccc(NC(=O)Nc2ccccc2)cc1S(=O)(=O)N1CCCCC1	-1	17	-1	7	9
COc1ccc(OCc2cccc(C(=O)Nc3ccc(CN4CCCCC4)cc3)c2)cc1	1	78*	30	31	-2
CC1C/C(=C/c2ccncc2)C(=O)/C(=C/c2ccncc2)C1 (configuration not stated)	-1	101*	12	38	-10
C[C@@H]1CN([C@@H](C)CO)C(=O)Cc2cc(NC(=O)C3CCCCC3)ccc2O[C@H]1CN(C)S(=O)(=O)c1ccccc1	·	·	-1	·	·
O=C(Nc1ccc(O)cc1)/C(=C\c1cccs1)NC(=O)c1ccccc1	0	-4	-2	-11	5
Cc1ccccc1-n1c(SCC(=O)NC(N)=O)nc2sc(-c3ccccc3)cc2c1=O	0	61*	0	6	2
COC(=O)C1=C(C)N(CC2CC2)C(=NCc2cccc(C(F)(F)F)c2)N[C@H]1c1ccccc1	·	·	-2	·	·
O=C(NC1CCCCC1)C(c1ccncc1)N(Cc1ccccc1)C(=O)c1ccc(-c2ccccc2)[nH]1 (configuration not stated)	1	99*	5	70*	·
Cc1noc(/C=C/c2cccnc2)c1[N+](=O)[O-]	·	·	0	59*	13
COC(=O)NCC(c1cccnc1)N1CCN(c2ccccc2OC)CC1 (configuration not stated)	0	70*	-2	23	·
COc1cc2nc(N3CCN(C(=O)c4ccco4)CC3)nc(N)c2cc1OC	0	100*	3	13	-2
Cc1ccc(CNc2ccc3c(c2)ncn3C)cc1	5	60*	0	8	7
O=c1[nH]c(-c2ccccc2Cl)nc2c1sc(=S)n2-c1ccccc1	-2	2	2	-17	6
Cc1cccc(NC(=S)N(CCN(C)C)C(C)c2cccnc2)c1 (configuration not stated)	0	16	0	23	2
CC(C)Oc1cccc(C(=O)Nc2ccc(CN3CCOCC3)cc2)c1	0	79*	1	3	26
CCOC(=O)c1cnc2c(C)cccc2c1Nc1ccc(N2CCOCC2)cc1	0	43	·	27	-5
C/C(=N\NC(=O)c1ccc(Cl)c(Cl)c1)c1ccccn1	·	·	-1	60*	0
COCCNC(=O)c1cc2c(=O)n3cccc(C)c3nc2n1C	·	·	0	-5	11
COCCn1nnnc1C(c1ccccc1)N1CCN(Cc2ccc3c(c2)OCO3)CC1 (configuration not stated)	-3	25	-2	17	·
SMILES	Redox H2O2 prof	Lmaj promast	MPTP inh	T cruzi repl	Hep lipid drop
Cc1ccc2cc(C(c3nnnn3Cc3ccccc3)N3CCc4ccccc43)c(=O)[nH]c2c1 (configuration not stated)	1	42	-1	11	10
O=C(Nc1cc(S(=O)(=O)N2CCOCC2)ccc1N1CCOCC1)c1cccc(Cl)c1	·	·	0	·	·
CN(C)c1ccc(NC(=O)CCCc2ccccc2)cc1	2	76*	-1	-2	2
Cc1cc(/C=C(\C#N)C(=O)Nc2ccc(Cl)cc2)c(C)n1-c1ccc(N2CCOCC2)c([N+](=O)[O-])c1	-1	100*	-12	41	30
COc1ccc(-c2oc(NC(=O)CCl)c(C#N)c2-c2ccc(OC)cc2)cc1	0	100*	6	20	-3
Cc1ccc(S(=O)(=O)N2Cc3ccccc3CC2C(=O)Nc2ccc3c(c2)OCO3)cc1 (configuration not stated)	0	100*	1	15	-13
Cc1cccc(/C=C/C(=O)c2cc(Br)ccc(=O)c2O)c1	1	100*	-19	43	1
O=C1C(Cl)=C(Nc2ccccc2)C(=O)c2ccccc21	0	-5	2	?	-2
Cn1c(-c2ccccc2)cnc1SCC(=O)N1CCCc2ccccc21	0	77*	2	12	-23
COc1ccc(C)cc1Cn1nnc2ccccc21	·	·	10	-9	·
Cc1nc(C(F)(F)F)ccc1C(=O)N1CCC1(C)C(=O)NCc1ccc(Cl)cc1 (configuration not stated)	·	·	0	·	·
CC(C)(C)n1nnnc1C(c1ccccn1)N(Cc1ccccc1)Cc1ccc(Cl)cc1 (configuration not stated)	3	53*	3	40	-10
Fc1ccc(COc2ccc(Br)cc2CNCC2CCCO2)cc1 (configuration not stated)	-2	82*	-2	19	-4
CCc1nnc(NC(=O)C2Cc3ccccc3CN2S(=O)(=O)c2cccs2)s1 (configuration not stated)	3	53*	1	-1	-23
CCc1ccc(CN2CCCC(CNS(=O)(=O)c3ccc(OC)cc3)C2)cc1 (configuration not stated)	0	84*	0	48	-1
Cc1ccc(NC2CCCN(C(=O)CCc3ccncc3)C2)cc1C (configuration not stated)	·	·	0	63*	-2
COc1ccccc1C1(O)CCN(CC(=O)Nc2nc(-c3ccccc3)cs2)CC1	-1	10	-2	2	89*
CC1CN(C(=O)/C=C/c2ccccc2[N+](=O)[O-])CC(C)O1 (configuration not stated)	-1	-3	2	0	2
COc1cccc(-n2c(SCC(N)=O)nnc2-c2ccncc2)c1	0	-4	0	-31	-13
COc1ccc(NC(=O)Nc2cc(C)ccc2OC(F)F)c(OC)c1	3	67*	12	15	-5
COC(=O)C1CCN(CC(=O)Nc2ccccc2Sc2ccccc2)CC1	-1	52*	10	29	4
O=C(CCc1nnc(COc2ccccc2)o1)NC1(c2ccccc2)CC1	0	-6	-1	-3	-3
Cc1cc(Cl)c(OCCOCCN2CCCCC2)c(Br)c1	0	97*	0	31	-21
Cc1cc(C)c2cc(CN(Cc3ccc4c(c3)OCO4)Cc3nnnn3Cc3ccco3)c(=O)[nH]c2c1	-1	44	-7	42	-9
CCOc1ncccc1C(=O)OCC(=O)Nc1ccc2c(c1)OCO2	-1	-2	2	-6	-29
COc1ccc(C)cc1NC(=O)NC1CCN(Cc2ccccc2)CC1	1	65*	-1	8	21
Cc1ccc(S(=O)(=O)N2CCN(CC(=O)NC3CCCc4ccccc43)CC2)c(C)c1 (configuration not stated)	0	13	3	19	-22

Compound activity deposited in PubChem by several laboratories.
